System: HEK-293T
Experiment: Multiplex assay against HEK293T
Assay type: toxicity, cell-based
Conditions: human
Outline: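 Values for tubulin, mitochondrial-mass and membrane-permeability phenotypes are per cents of cells with healthy nuclei. These cells were identified by CellPathfinder machine-learning gating of live cells that had been stained at seeding with Hoechst33342, BioTracker Green Microtubule Cytoskeleton Dye, MitoTracker Red and Annexin V Alexa Fluor 680 and imaged on a CQ1 microscope at 37°C and 5% CO2 after compound addition. The gating first set Hoechst high-intensity objects apart from normal cells, then split normal cells into healthy, pyknosed or fragmented nuclei, and pyknosed cells into mitotic or apoptotic.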

[1] = 12 h, 1 µM, compound concentration 1 uM, replicate 1
[2] = 12 h, 1 µM, compound concentration 1 uM, replicate 2
[3] = 12 h, 10 µM, compound concentration 10 uM, replicate 1
[4] = 12 h, 10 µM, compound concentration 10 uM, replicate 2
[5] = 24 h, 1 µM, compound concentration 1 uM, replicate 1
[6] = 24 h, 1 µM, compound concentration 1 uM, replicate 2
[7] = 24 h, 10 µM, compound concentration 10 uM, replicate 1
[8] = 24 h, 10 µM, compound concentration 10 uM, replicate 2
[9] = 48 h, 1 µM, compound concentration 1 uM, replicate 1
[10] = 48 h, 1 µM, compound concentration 1 uM, replicate 2
[11] = 48 h, 10 µM, compound concentration 10 uM, replicate 1
[12] = 48 h, 10 µM, compound concentration 10 uM, replicate 2

## COc1cc(Nc2ncc3c(n2)-c2ccc(Cl)cc2C(c2c(F)cccc2OC)=NC3)ccc1C(=O)O [ALISERTIB]
[1]
  Population Apoptotic (%): 38%
  Population Fragmented Nuclei (%): 3%
  Population Healthy Nuclei (%): 88%
  Population Hoechst High Intensity Objects (%): 5%
  Population Membrane Permeable-Phenotype (%): 0%
  Population Mitochondria Different-Phenotype (%): 44%
  Population Mitotic Cells (%): 61%
  Population Normal (%): 94%
  Population Pyknosed Nuclei (%): 7%
  Population Tubulin-Different-Phenotype (%): 46%
[2]
  Population Apoptotic (%): 61%
  Population Fragmented Nuclei (%): 7%
  Population Healthy Nuclei (%): 85%
  Population Hoechst High Intensity Objects (%): 7%
  Population Mitochondria Different-Phenotype (%): 69%
  Population Mitotic Cells (%): 38%
  Population Normal (%): 93%
  Population Tubulin-Different-Phenotype (%): 49%
[3]
  Population Apoptotic (%): 61%
  Population Fragmented Nuclei (%): 8%
  Population Healthy Nuclei (%): 74%
  Population Hoechst High Intensity Objects (%): 9%
  Population Membrane Permeable-Phenotype (%): 0%
  Population Mitochondria Different-Phenotype (%): 80%
  Population Mitotic Cells (%): 38%
  Population Normal (%): 90%
  Population Pyknosed Nuclei (%): 16%
  Population Tubulin-Different-Phenotype (%): 68%
[4]
  Population Apoptotic (%): 88%
  Population Fragmented Nuclei (%): 9%
  Population Healthy Nuclei (%): 72%
  Population Hoechst High Intensity Objects (%): 15%
  Population Mitochondria Different-Phenotype (%): 82%
  Population Mitotic Cells (%): 11%
  Population Normal (%): 84%
  Population Pyknosed Nuclei (%): 17%
  Population Tubulin-Different-Phenotype (%): 54%
[5]
  Population Apoptotic (%): 50%
  Population Fragmented Nuclei (%): 10%
  Population Healthy Nuclei (%): 82%
  Population Hoechst High Intensity Objects (%): 3%
  Population Membrane Permeable-Phenotype (%): 0%
  Population Mitochondria Different-Phenotype (%): 25%
  Population Mitotic Cells (%): 50%
  Population Normal (%): 96%
  Population Pyknosed Nuclei (%): 7%
  Population Tubulin-Different-Phenotype (%): 31%
[6]
  Population Apoptotic (%): 47%
  Population Fragmented Nuclei (%): 9%
  Population Healthy Nuclei (%): 81%
  Population Hoechst High Intensity Objects (%): 9%
  Population Mitochondria Different-Phenotype (%): 47%
  Population Mitotic Cells (%): 52%
  Population Normal (%): 90%
  Population Pyknosed Nuclei (%): 9%
  Population Tubulin-Different-Phenotype (%): 30%
[7]
  Population Apoptotic (%): 54%
  Population Fragmented Nuclei (%): 8%
  Population Healthy Nuclei (%): 74%
  Population Hoechst High Intensity Objects (%): 6%
  Population Membrane Permeable-Phenotype (%): 0%
  Population Mitochondria Different-Phenotype (%): 75%
  Population Mitotic Cells (%): 45%
  Population Normal (%): 93%
  Population Pyknosed Nuclei (%): 16%
  Population Tubulin-Different-Phenotype (%): 64%
[8]
  Population Apoptotic (%): 56%
  Population Fragmented Nuclei (%): 12%
  Population Healthy Nuclei (%): 55%
  Population Hoechst High Intensity Objects (%): 34%
  Population Membrane Permeable-Phenotype (%): 1%
  Population Mitochondria Different-Phenotype (%): 86%
  Population Mitotic Cells (%): 43%
  Population Normal (%): 65%
  Population Pyknosed Nuclei (%): 31%
  Population Tubulin-Different-Phenotype (%): 50%
[9]
  Population Apoptotic (%): 31%
  Population Fragmented Nuclei (%): 14%
  Population Healthy Nuclei (%): 79%
  Population Hoechst High Intensity Objects (%): 3%
  Population Membrane Permeable-Phenotype (%): 0%
  Population Mitochondria Different-Phenotype (%): 14%
  Population Mitotic Cells (%): 68%
  Population Normal (%): 96%
  Population Pyknosed Nuclei (%): 5%
  Population Tubulin-Different-Phenotype (%): 17%
[10]
  Population Apoptotic (%): 57%
  Population Fragmented Nuclei (%): 16%
  Population Healthy Nuclei (%): 77%
  Population Hoechst High Intensity Objects (%): 15%
  Population Mitochondria Different-Phenotype (%): 27%
  Population Mitotic Cells (%): 42%
  Population Normal (%): 84%
  Population Tubulin-Different-Phenotype (%): 24%
[11]
  Population Apoptotic (%): 48%
  Population Fragmented Nuclei (%): 13%
  Population Healthy Nuclei (%): 78%
  Population Hoechst High Intensity Objects (%): 5%
  Population Membrane Permeable-Phenotype (%): 0%
  Population Mitochondria Different-Phenotype (%): 57%
  Population Mitotic Cells (%): 52%
  Population Normal (%): 94%
  Population Pyknosed Nuclei (%): 7%
  Population Tubulin-Different-Phenotype (%): 42%
[12]
  Population Apoptotic (%): 82%
  Population Fragmented Nuclei (%): 19%
  Population Healthy Nuclei (%): 61%
  Population Hoechst High Intensity Objects (%): 32%
  Population Membrane Permeable-Phenotype (%): 4%
  Population Mitochondria Different-Phenotype (%): 73%
  Population Mitotic Cells (%): 17%
  Population Normal (%): 67%
  Population Pyknosed Nuclei (%): 19%
  Population Tubulin-Different-Phenotype (%): 38%

## CN(C)C/C=C/C(=O)Nc1ccc(C(=O)N2CCCC(Nc3ncc(Cl)c(-c4c[nH]c5ccccc45)n3)C2)cc1 (centres undefined)
[1]
  Population Apoptotic (%): 46%
  Population Fragmented Nuclei (%): 8%
  Population Healthy Nuclei (%): 55%
  Population Hoechst High Intensity Objects (%): 30%
  Population Membrane Permeable-Phenotype (%): 0%
  Population Mitochondria Different-Phenotype (%): 87%
  Population Mitotic Cells (%): 53%
  Population Normal (%): 69%
  Population Pyknosed Nuclei (%): 35%
  Population Tubulin-Different-Phenotype (%): 69%
  Total Cell Count: 227
[2]
  Population Apoptotic (%): 63%
  Population Fragmented Nuclei (%): 6%
  Population Healthy Nuclei (%): 64%
  Population Hoechst High Intensity Objects (%): 23%
  Population Mitochondria Different-Phenotype (%): 89%
  Population Mitotic Cells (%): 36%
  Population Normal (%): 76%
  Population Pyknosed Nuclei (%): 29%
  Population Tubulin-Different-Phenotype (%): 70%
  Total Cell Count: 231
[3]
  Population Apoptotic (%): 62%
  Population Fragmented Nuclei (%): 12%
  Population Healthy Nuclei (%): 57%
  Population Hoechst High Intensity Objects (%): 35%
  Population Membrane Permeable-Phenotype (%): 0%
  Population Mitochondria Different-Phenotype (%): 95%
  Population Mitotic Cells (%): 37%
  Population Normal (%): 64%
  Population Pyknosed Nuclei (%): 30%
  Population Tubulin-Different-Phenotype (%): 79%
  Total Cell Count: 269
[4]
  Population Apoptotic (%): 77%
  Population Fragmented Nuclei (%): 7%
  Population Healthy Nuclei (%): 64%
  Population Hoechst High Intensity Objects (%): 29%
  Population Mitotic Cells (%): 22%
  Population Normal (%): 70%
  Population Pyknosed Nuclei (%): 28%
  Population Tubulin-Different-Phenotype (%): 81%
  Total Cell Count: 181
[5]
  Population Apoptotic (%): 72%
  Population Fragmented Nuclei (%): 15%
  Population Healthy Nuclei (%): 62%
  Population Hoechst High Intensity Objects (%): 27%
  Population Membrane Permeable-Phenotype (%): 0%
  Population Mitochondria Different-Phenotype (%): 85%
  Population Mitotic Cells (%): 27%
  Population Normal (%): 72%
  Population Pyknosed Nuclei (%): 22%
  Population Tubulin-Different-Phenotype (%): 74%
  Total Cell Count: 222
[6]
  Population Apoptotic (%): 74%
  Population Fragmented Nuclei (%): 9%
  Population Healthy Nuclei (%): 67%
  Population Hoechst High Intensity Objects (%): 26%
  Population Mitochondria Different-Phenotype (%): 89%
  Population Mitotic Cells (%): 25%
  Population Normal (%): 73%
  Population Pyknosed Nuclei (%): 23%
  Population Tubulin-Different-Phenotype (%): 70%
  Total Cell Count: 207
[7]
  Population Apoptotic (%): 74%
  Population Fragmented Nuclei (%): 19%
  Population Healthy Nuclei (%): 55%
  Population Hoechst High Intensity Objects (%): 49%
  Population Membrane Permeable-Phenotype (%): 0%
  Population Mitochondria Different-Phenotype (%): 96%
  Population Mitotic Cells (%): 25%
  Population Normal (%): 50%
  Population Pyknosed Nuclei (%): 24%
  Population Tubulin-Different-Phenotype (%): 52%
  Total Cell Count: 314
[8]
  Population Apoptotic (%): 88%
  Population Fragmented Nuclei (%): 10%
  Population Healthy Nuclei (%): 68%
  Population Hoechst High Intensity Objects (%): 34%
  Population Mitochondria Different-Phenotype (%): 98%
  Population Mitotic Cells (%): 11%
  Population Normal (%): 65%
  Population Pyknosed Nuclei (%): 20%
  Population Tubulin-Different-Phenotype (%): 77%
  Total Cell Count: 197
[9]
  Population Apoptotic (%): 67%
  Population Fragmented Nuclei (%): 16%
  Population Healthy Nuclei (%): 59%
  Population Hoechst High Intensity Objects (%): 30%
  Population Membrane Permeable-Phenotype (%): 0%
  Population Mitochondria Different-Phenotype (%): 79%
  Population Mitotic Cells (%): 32%
  Population Normal (%): 69%
  Population Pyknosed Nuclei (%): 23%
  Population Tubulin-Different-Phenotype (%): 71%
  Total Cell Count: 239
[10]
  Population Apoptotic (%): 81%
  Population Fragmented Nuclei (%): 6%
  Population Healthy Nuclei (%): 65%
  Population Hoechst High Intensity Objects (%): 26%
  Population Mitochondria Different-Phenotype (%): 95%
  Population Mitotic Cells (%): 18%
  Population Normal (%): 73%
  Population Pyknosed Nuclei (%): 27%
  Population Tubulin-Different-Phenotype (%): 74%
  Total Cell Count: 184
[11]
  Population Apoptotic (%): 55%
  Population Fragmented Nuclei (%): 62%
  Population Healthy Nuclei (%): 14%
  Population Hoechst High Intensity Objects (%): 67%
  Population Membrane Permeable-Phenotype (%): 0%
  Population Mitochondria Different-Phenotype (%): 100%
  Population Mitotic Cells (%): 44%
  Population Normal (%): 32%
  Population Pyknosed Nuclei (%): 23%
  Population Tubulin-Different-Phenotype (%): 23%
  Total Cell Count: 361
[12]
  Population Apoptotic (%): 80%
  Population Fragmented Nuclei (%): 47%
  Population Healthy Nuclei (%): 30%
  Population Hoechst High Intensity Objects (%): 58%
  Population Mitochondria Different-Phenotype (%): 94%
  Population Mitotic Cells (%): 20%
  Population Normal (%): 41%
  Population Pyknosed Nuclei (%): 21%
  Population Tubulin-Different-Phenotype (%): 57%
  Total Cell Count: 277

From ChEMBL document CHEMBL5058577, “EUbOPEN Chemogenomics Library 2 (Multiplex)” (2022)
